Holding throughout (type): cell-based
Assay [1] has as its target Transient receptor potential cation channel subfamily V member 1 (Rattus norvegicus) (UniProt O35433). Nature of the assay: Partial antagonist activity at rat TRPV1 expressed in HEK293 cells assessed as inhibition of proton-induced channel current at 2 uM at -60 mV holding potential co-treated with proton by whole-cell patch clamp method. Put shortly:
(§1)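 Proton-activated currents were recorded in rat TRPV1-expressing HEK293 cells held at −60 mV in whole-cell mode, with bath buffered to pH 6 with 10 mM MES, at ~25 °C. Peak current amplitude was the read-out.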
A general note: The patch-clamp technique gives a direct electrical read-out from membranes.

The target of assay [2] is Transient receptor potential cation channel subfamily V member 1 (Rattus norvegicus, UniProt O35433). Nature of the assay: Agonist activity at rat TRPV1 channel expressed in HEK293 cells assessed as induction of channel current at -60 mV holding potential by whole-cell patch-clamp method. Put shortly: (§2)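 Rat TRPV1 cDNA and an EGFP reporter were cotransfected into HEK293 cells, with recording 1 day later. Whole-cell voltage clamp was run at room temperature (~25 °C) in standard bath (2 mM CaCl2, pH 7.4) with a KCl/MgATP/EGTA pipette solution. Steps from −100 to +100 mV (100 ms) gave I–V curves. Agonist was applied until desensitization, and peak current was scored. EC50 came from a sigmoidal fit.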

For assay [3], the target named is Transient receptor potential cation channel subfamily V member 1 (Rattus norvegicus) (UniProt O35433). Nature of the assay: Agonist activity at rat TRPV1 channel expressed in HEK293 cells assessed as induction of inward current at 50 uM and -60 mV holding potential by whole-cell patch-clamp method. Put shortly: as §2
The target is the same in assay [4]. Nature of the assay: Agonist activity at rat TRPV1 channel expressed in HEK293 cells assessed as reversal potential at 50 uM and -60 mV holding potential by whole-cell patch-clamp method. The method, boiled down: as §2
Assay [5] has the same target. Briefly: Agonist activity at rat TRPV1 channel expressed in HEK293 cells assessed as induction of maximum channel current at 50 uM at -60 mV holding potential by whole-cell patch-clamp method. The method, boiled down:
as §2

For assay [6] the target is unchanged. Briefly: Agonist activity at rat TRPV1 channel expressed in HEK293 cells assessed as outward rectifying current at 50 uM and -60 mV holding potential by whole-cell patch-clamp method. Put shortly:
as §2

The target is the same in assay [7]. Briefly: Partial antagonist activity at rat TRPV1 expressed in HEK293 cells assessed as inhibition of proton-induced channel current at 1 or 50 uM and -60 mV holding potential pretreated for 60 secs prior to proton-challenge by whole-cell patch clamp method (reference value: 185.1 +/- 38.6 pA/pF). Put shortly: as §1

The record followed here is ChEMBL document CHEMBL3856186, “Partial Activation and Inhibition of TRPV1 Channels by Evodiamine and Rutaecarpine, Two Major Components of the Fruits of Evodia rutaecarpa” (J Nat Prod, 2016).

Usually pEC50 stands for the negative decadic logarithm of the EC50, by convention in mol/L.

Structures are written as SMILES. pEC50: −log10 of the molar value. Activity calls are given as the source filed them. The rule behind the calls is not given here.

Sequence of Transient receptor potential cation channel subfamily V member 1 (Rattus norvegicus) (O35433 whole entry): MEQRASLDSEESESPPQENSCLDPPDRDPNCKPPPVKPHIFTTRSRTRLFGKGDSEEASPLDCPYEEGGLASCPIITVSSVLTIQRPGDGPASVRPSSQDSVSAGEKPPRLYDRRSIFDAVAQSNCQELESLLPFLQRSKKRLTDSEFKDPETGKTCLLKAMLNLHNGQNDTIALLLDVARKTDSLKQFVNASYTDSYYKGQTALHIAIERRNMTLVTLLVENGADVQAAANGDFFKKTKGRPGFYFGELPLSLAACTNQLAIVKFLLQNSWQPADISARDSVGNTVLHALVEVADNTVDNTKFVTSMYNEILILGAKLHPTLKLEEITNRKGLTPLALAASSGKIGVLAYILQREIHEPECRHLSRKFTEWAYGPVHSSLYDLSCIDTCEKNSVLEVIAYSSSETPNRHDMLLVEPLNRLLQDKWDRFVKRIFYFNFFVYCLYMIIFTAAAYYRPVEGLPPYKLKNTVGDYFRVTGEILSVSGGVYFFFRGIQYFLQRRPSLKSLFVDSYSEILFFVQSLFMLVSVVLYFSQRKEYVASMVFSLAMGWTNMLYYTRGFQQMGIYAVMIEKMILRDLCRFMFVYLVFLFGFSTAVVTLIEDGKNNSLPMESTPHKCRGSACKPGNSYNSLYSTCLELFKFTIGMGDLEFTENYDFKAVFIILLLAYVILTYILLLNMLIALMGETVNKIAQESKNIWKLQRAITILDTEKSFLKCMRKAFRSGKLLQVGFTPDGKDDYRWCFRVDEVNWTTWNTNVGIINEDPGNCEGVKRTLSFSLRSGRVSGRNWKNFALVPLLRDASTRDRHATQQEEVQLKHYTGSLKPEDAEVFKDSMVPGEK
Sequence of Transient receptor potential cation channel subfamily V member 1 (O35433 whole entry): as above

Turning to `O=c1c2ccccc2nc2n1CCc1c-2[nH]c2ccccc12` [RUTAECARPINE], the Activity in assay [1] was -200 pA/pF; in assay [4] it was 0 mV; in assay [5] it was -55 pA/pF; in assay [7], -157 pA/pF. Besides, the pEC50 in assay [2] was 5.69. The result in assay [3] and in assay [6] was Active.
